# Assay results: ChEMBL document CHEMBL1148942, “Cucurbitane triterpenoids from Leucopaxillus gentianeus” (J Nat Prod, 2004)
# Tests used:
# Format in all cases: functional, cell-based
# [1] = tested on: A549; test: Cytotoxicity against human A549 cells after 24 hrs by MTT assay; settings: A549, 24 h
# In short: (§1)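 ATCC cells kept adherent at 37 °C, 5% CO2 (A549: F12K + 10% FBS; HepG2, MCF-7: MEM + 1 mM pyruvate + 10% FBS; CAKI 1: McCoy's + 10% FBS). Seeded and grown 24 h, then exposed 24 h to compounds in FBS-free medium (final DMSO 0.25%). PBS wash, MTT 0.5 mg/mL in phenol-red-free MEM for 3 h at 37 °C, formazan dissolved in DMSO, read at A540. Two experiments in triplicate; IC50 derived.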
# [2] = tested on: CAKI-1; test: Cytotoxicity against human Caki1 cells after 24 hrs by MTT assay; settings: CAKI-1, 24 h; in short: as §1
# [3] = tested on: HepG2; test: Cytotoxicity against human HepG2 cells after 24 hrs by MTT assay; settings: HepG2, 24 h; in short: as §1
# [4] = tested on: MCF7; test: Cytotoxicity against human MCF7 cells after 24 hrs by MTT assay; settings: MCF7, 24 h; in short: as §1
SMILES,IC50 [1] [µM],IC50 [2] [µM],IC50 [3] [µM],IC50 [4] [µM]
CC(=O)OC(C)(C)/C=C/C(=O)[C@](C)(O)[C@H]1[C@H](O)C[C@@]2(C)[C@@H]3CC=C4[C@H](C[C@H](O)C(=O)C4(C)C)[C@]3(C)C(=O)C[C@]12C [CUCURBITACIN B],46.6,7.1,0.76,0.78
CC(=O)O[C@H](C[C@@H](OC(C)=O)C(C)(C)O)[C@@H](C)[C@H]1CC[C@@]2(C)[C@@H]3CC=C4[C@@H](CCC(=O)C4(C)C)[C@]3(C)CC[C@]12CO [LEUCOPAXILLONE A],> 300,108,96.7,7.94
CC(=O)O[C@H](C[C@@H](OC(C)=O)C(C)(C)O)[C@@H](C)[C@H]1CC[C@@]2(C)[C@@H]3CC=C4[C@@H](CCC(=O)C4(C)C)[C@]3(C)[C@]3(O)C[C@]12CO3 [LEUCOPAXILLONE B],155,30.3,86.9,86.9
